Experimental data from ChEMBL document CHEMBL5058577, “EUbOPEN Chemogenomics Library 2 (Multiplex)” (2022).

Test system: Fibroblast
Test: Multiplex assay against human fibroblast
Assay type: toxicity, cell-based
How it was run: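 At seeding, live cells were stained with Hoechst33342, BioTracker Green Microtubule Cytoskeleton Dye, MitoTracker Red and Annexin V Alexa Fluor 680. After compound addition they were imaged on a CQ1 microscope at 37°C and 5% CO2, and CellPathfinder machine-learning gating sorted them into Hoechst high-intensity objects or normal cells, with normal cells further split into healthy, pyknosed or fragmented nuclei and pyknosed cells into mitotic or apoptotic. Tubulin, mitochondrial-mass and membrane-permeability phenotypes are given as per cents of cells with healthy nuclei.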

[1] = 12 h, 1 µM, compound concentration 1 uM, replicate 1
[2] = 12 h, 1 µM, compound concentration 1 uM, replicate 2
[3] = 12 h, 10 µM, compound concentration 10 uM, replicate 1
[4] = 12 h, 10 µM, compound concentration 10 uM, replicate 2
[5] = 24 h, 1 µM, compound concentration 1 uM, replicate 1
[6] = 24 h, 1 µM, compound concentration 1 uM, replicate 2
[7] = 24 h, 10 µM, compound concentration 10 uM, replicate 1
[8] = 24 h, 10 µM, compound concentration 10 uM, replicate 2
[9] = 48 h, 1 µM, compound concentration 1 uM, replicate 1
[10] = 48 h, 1 µM, compound concentration 1 uM, replicate 2
[11] = 48 h, 10 µM, compound concentration 10 uM, replicate 1
[12] = 48 h, 10 µM, compound concentration 10 uM, replicate 2

Compound: CN(C)C(=O)Cn1cc(-c2ccc(-c3cncc4ccccc34)cc2)cn1
- Population Apoptotic (%) [1]: 47%
- Population Fragmented Nuclei (%) [1]: 10%
- Population Healthy Nuclei (%) [1]: 72%
- Population Hoechst High Intensity Objects (%) [1]: 0%
- Population Membrane Permeable-Phenotype (%) [1]: 0%
- Population Mitochondria Different-Phenotype (%) [1]: 5%
- Population Mitotic Cells (%) [1]: 52%
- Population Normal (%) [1]: 100%
- Population Pyknosed Nuclei (%) [1]: 16%
- Population Tubulin-Different-Phenotype (%) [1]: 31%
- Total Cell Count [1]: 139
- Population Apoptotic (%) [2]: 32%
- Population Fragmented Nuclei (%) [2]: 33%
- Population Healthy Nuclei (%) [2]: 46%
- Population Hoechst High Intensity Objects (%) [2]: 5%
- Population Membrane Permeable-Phenotype (%) [2]: 5%
- Population Mitochondria Different-Phenotype (%) [2]: 2%
- Population Mitotic Cells (%) [2]: 67%
- Population Normal (%) [2]: 94%
- Population Pyknosed Nuclei (%) [2]: 20%
- Population Tubulin-Different-Phenotype (%) [2]: 54%
- Total Cell Count [2]: 161
- Population Apoptotic (%) [3]: 33%
- Population Fragmented Nuclei (%) [3]: 13%
- Population Healthy Nuclei (%) [3]: 69%
- Population Hoechst High Intensity Objects (%) [3]: 4%
- Population Membrane Permeable-Phenotype (%) [3]: 1%
- Population Mitochondria Different-Phenotype (%) [3]: 12%
- Population Mitotic Cells (%) [3]: 66%
- Population Normal (%) [3]: 95%
- Population Pyknosed Nuclei (%) [3]: 16%
- Population Tubulin-Different-Phenotype (%) [3]: 52%
- Total Cell Count [3]: 113
- Population Fragmented Nuclei (%) [4]: 40%
- Population Healthy Nuclei (%) [4]: 42%
- Population Hoechst High Intensity Objects (%) [4]: 9%
- Population Membrane Permeable-Phenotype (%) [4]: 18%
- Population Mitochondria Different-Phenotype (%) [4]: 5%
- Population Normal (%) [4]: 90%
- Population Tubulin-Different-Phenotype (%) [4]: 81%
- Total Cell Count [4]: 98
- Population Apoptotic (%) [5]: 47%
- Population Fragmented Nuclei (%) [5]: 12%
- Population Healthy Nuclei (%) [5]: 73%
- Population Hoechst High Intensity Objects (%) [5]: 5%
- Population Membrane Permeable-Phenotype (%) [5]: 0%
- Population Mitochondria Different-Phenotype (%) [5]: 3%
- Population Mitotic Cells (%) [5]: 52%
- Population Normal (%) [5]: 94%
- Population Pyknosed Nuclei (%) [5]: 14%
- Population Tubulin-Different-Phenotype (%) [5]: 37%
- Total Cell Count [5]: 137
- Population Apoptotic (%) [6]: 48%
- Population Fragmented Nuclei (%) [6]: 40%
- Population Healthy Nuclei (%) [6]: 38%
- Population Membrane Permeable-Phenotype (%) [6]: 7%
- Population Mitochondria Different-Phenotype (%) [6]: 5%
- Population Mitotic Cells (%) [6]: 51%
- Population Pyknosed Nuclei (%) [6]: 20%
- Population Tubulin-Different-Phenotype (%) [6]: 61%
- Total Cell Count [6]: 156
- Population Apoptotic (%) [7]: 50%
- Population Fragmented Nuclei (%) [7]: 20%
- Population Healthy Nuclei (%) [7]: 62%
- Population Hoechst High Intensity Objects (%) [7]: 8%
- Population Membrane Permeable-Phenotype (%) [7]: 0%
- Population Mitochondria Different-Phenotype (%) [7]: 12%
- Population Mitotic Cells (%) [7]: 50%
- Population Normal (%) [7]: 91%
- Population Pyknosed Nuclei (%) [7]: 17%
- Population Tubulin-Different-Phenotype (%) [7]: 59%
- Total Cell Count [7]: 113
- Population Apoptotic (%) [8]: 41%
- Population Fragmented Nuclei (%) [8]: 41%
- Population Healthy Nuclei (%) [8]: 43%
- Population Hoechst High Intensity Objects (%) [8]: 5%
- Population Membrane Permeable-Phenotype (%) [8]: 11%
- Population Mitochondria Different-Phenotype (%) [8]: 8%
- Population Mitotic Cells (%) [8]: 58%
- Population Normal (%) [8]: 94%
- Population Pyknosed Nuclei (%) [8]: 15%
- Population Tubulin-Different-Phenotype (%) [8]: 85%
- Total Cell Count [8]: 85
- Population Apoptotic (%) [9]: 76%
- Population Fragmented Nuclei (%) [9]: 21%
- Population Healthy Nuclei (%) [9]: 65%
- Population Hoechst High Intensity Objects (%) [9]: 6%
- Population Membrane Permeable-Phenotype (%) [9]: 3%
- Population Mitochondria Different-Phenotype (%) [9]: 8%
- Population Mitotic Cells (%) [9]: 23%
- Population Normal (%) [9]: 93%
- Population Pyknosed Nuclei (%) [9]: 12%
- Population Tubulin-Different-Phenotype (%) [9]: 57%
- Total Cell Count [9]: 144
- Population Apoptotic (%) [10]: 44%
- Population Fragmented Nuclei (%) [10]: 36%
- Population Healthy Nuclei (%) [10]: 40%
- Population Hoechst High Intensity Objects (%) [10]: 7%
- Population Membrane Permeable-Phenotype (%) [10]: 5%
- Population Mitochondria Different-Phenotype (%) [10]: 7%
- Population Mitotic Cells (%) [10]: 55%
- Population Normal (%) [10]: 92%
- Population Pyknosed Nuclei (%) [10]: 22%
- Population Tubulin-Different-Phenotype (%) [10]: 77%
- Total Cell Count [10]: 141
- Population Apoptotic (%) [11]: 72%
- Population Fragmented Nuclei (%) [11]: 24%
- Population Healthy Nuclei (%) [11]: 54%
- Population Hoechst High Intensity Objects (%) [11]: 9%
- Population Membrane Permeable-Phenotype (%) [11]: 0%
- Population Mitochondria Different-Phenotype (%) [11]: 20%
- Population Mitotic Cells (%) [11]: 27%
- Population Normal (%) [11]: 90%
- Population Pyknosed Nuclei (%) [11]: 20%
- Population Tubulin-Different-Phenotype (%) [11]: 55%
- Total Cell Count [11]: 117
- Population Apoptotic (%) [12]: 12%
- Population Fragmented Nuclei (%) [12]: 47%
- Population Healthy Nuclei (%) [12]: 44%
- Population Hoechst High Intensity Objects (%) [12]: 0%
- Population Membrane Permeable-Phenotype (%) [12]: 8%
- Population Mitochondria Different-Phenotype (%) [12]: 13%
- Population Mitotic Cells (%) [12]: 87%
- Population Normal (%) [12]: 99%
- Population Pyknosed Nuclei (%) [12]: 7%
- Population Tubulin-Different-Phenotype (%) [12]: 73%
- Total Cell Count [12]: 102
